According to ChEMBL document CHEMBL1125064, “Synthesis and antiviral activity of (S)-9-[4-hydroxy-3-(phosphonomethoxy)butyl]guanine” (1990):
Converted amounts (≈) assume the structure as drawn.

Key:
Format in all cases: functional
[1] = tested on: Human betaherpesvirus 5; assay: Antiviral activity against herpesvirus HCMV in AD-169 strain in […] cells; conditions: read-out: ID50 (the source's name)
Summary of the method: (§1)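 HCMV strain AD-169 plaque-reduction assay in MRC-5 cells (human lung fibroblasts); ID50 reported in µg/mL.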

[2] = tested on: Human alphaherpesvirus 2; assay: Antiviral activity against herpesvirus HSV-2 in G strain in tissue culture in Vero cells; conditions: Human alphaherpesvirus 2, Vero; read-out: ID50 (the source's name)
Summary of the method: (§2)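 HSV-1 strain BWS or HSV-2 strain G plaque-reduction assay in Vero cells; ID50 reported in µg/mL.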

[3] = tested on: Vero; assay: Antiviral activity against herpesvirus vero cells in tissue culture; conditions: Chlorocebus sabaeus, read-out: ID50 (the source's name)
[4] = tested on: Human alphaherpesvirus 1; assay: Antiviral activity against herpesvirus HSV-1 in BWS strain in Vero cells; conditions: Human alphaherpesvirus 1, Vero; read-out: ID50 (the source's name); summary of the method: as §2
[5] = Antiviral activity against herpesvirus […] cells in tissue culture; conditions: Homo sapiens; read-out: ID50 (the source's name)
[6] = tested on: Human betaherpesvirus 5; assay: Antiviral activity against herpesvirus HCMV in AD-169 strain in tissue culture.; conditions: read-out: ID50 (the source's name); summary of the method: as §1
[7] = tested on: Human alphaherpesvirus 1; assay: Antiviral activity against herpesvirus HSV-1 in BWS strain in tissue culture.; conditions: read-out: ID50 (the source's name); summary of the method: as §2
[8] = Antiviral activity against herpesvirus […] cells in tissue culture.; conditions: Homo sapiens; read-out: ID50 (the source's name)
[9] = tested on: Vero; assay: Antiviral activity against herpesvirus vero cells in tissue culture.; conditions: Chlorocebus sabaeus, read-out: ID50 (the source's name)
[10] = tested on: Human alphaherpesvirus 2; assay: Antiviral activity against herpesvirus HSV-2 in G strain in tissue culture.; conditions: read-out: ID50 (the source's name); summary of the method: as §2

Row | SMILES | IC50 [1] [µg/mL] | IC50 [2] [µg/mL] | IC50 [3] [µg/mL] | IC50 [4] [µg/mL] | IC50 [5] [µg/mL] | IC50 [6] [µg/mL] | IC50 [7] [µg/mL] | IC50 [8] [µg/mL] | IC50 [9] [µg/mL] | IC50 [10] [µg/mL]
1 | Nc1nc(O)c2ncn(CC[C@@H](CO)OCP(=O)(O)O)c2n1 | 1 (≈ 3 µM) | 97 (≈ 291 µM) | > 100 | > 100 | 10 (≈ 30 µM) | – | – | – | – | –
2 | Nc1ccn(CC[C@@H](CO)OCP(=O)(O)O)c(=O)n1 | > 100 | > 100 | > 100 | > 100 | > 100 | – | – | – | – | –
3 | Nc1ncnc2c1ncn2CC[C@@H](CO)OCP(=O)(O)O | > 100 | > 100 | > 100 | > 100 | > 100 | – | – | – | – | –
4 | Nc1nc2c(ncn2COC(CO)CO)c(=O)[nH]1 [GANCICLOVIR] | – | – | – | – | – | 5 (≈ 19.6 µM) | 0.2 (≈ 0.784 µM) | > 100 | > 100 | 1.6 (≈ 6.27 µM)
